Data as given in ChEMBL document CHEMBL5360543, “Designed multiple ligands for the treatment of type 2 diabetes mellitus and its complications: Discovery of (5-arylidene-4-oxo-2-thioxothiazolidin-3-yl)alkanoic acids active as novel dual-targeted PTP1B/AKR1B1 inhibitors” (Eur J Med Chem, 2023).
Each block holds one molecule with its values, some of them ahead of it. The source made the active and inactive calls. The rule behind the calls is not given here.

Columns and labels:
[1] = biological target: T1, Aldo-keto reductase family 1 member B1 (Homo sapiens, UniProt P15121); test: Inhibition of human recombinant AKR1B1 expressed in Escherichia coli BL21(DE3)pLysS using L-idose as substrate by NADPH oxidation based absorbance analysis
[2] = biological target: T2, Tyrosine-protein phosphatase non-receptor type 1 (Homo sapiens) (UniProt P18031); test: Inhibition of N-terminal polyHis-tagged human PTP1B1 (1 to 303 residues) expressed in Escherichia coli BL21(DE3)pLysS assessed as enzyme residual activity using pNPP as substrate at 5 uM by spectrophotometric analysis
T2 sequence (whole entry): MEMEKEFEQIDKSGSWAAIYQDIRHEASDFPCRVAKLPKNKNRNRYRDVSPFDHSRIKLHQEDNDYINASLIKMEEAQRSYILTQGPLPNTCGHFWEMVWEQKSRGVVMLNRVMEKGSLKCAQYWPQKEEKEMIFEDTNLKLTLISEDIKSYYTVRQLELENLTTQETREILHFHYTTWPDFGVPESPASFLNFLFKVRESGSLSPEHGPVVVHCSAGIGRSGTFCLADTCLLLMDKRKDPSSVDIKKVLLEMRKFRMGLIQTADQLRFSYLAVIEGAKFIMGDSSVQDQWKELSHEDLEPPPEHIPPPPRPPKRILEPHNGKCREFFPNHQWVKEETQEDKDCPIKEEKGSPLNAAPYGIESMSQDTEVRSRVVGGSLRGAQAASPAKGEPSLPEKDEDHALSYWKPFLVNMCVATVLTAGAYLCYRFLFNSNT
In short: (§1)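 His-tagged human PTP1B (1–303) from E. coli BL21(DE3)pLysS, assayed in 0.075 M β,β-dimethylglutarate pH 7.0 with 1 mM EDTA, 0.1 mM DTT and pNPP. Reaction stopped with 0.1 M KOH; p-nitrophenol read at 400 nm. IC50 from 15–16 inhibitor concentrations in triplicate, normalized to control, fitted by nonlinear regression. Single-point residual activity at 5 µM.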

[3] = biological target: T3, Tyrosine-protein phosphatase non-receptor type 2 (Homo sapiens, UniProt P17706); test: Inhibition of N-terminal polyHis-tagged human recombinant TC-PTPb (1 to 415 residues) expressed in Escherichia coli BL21(DE3)pLysS
T3 sequence (P17706 whole entry): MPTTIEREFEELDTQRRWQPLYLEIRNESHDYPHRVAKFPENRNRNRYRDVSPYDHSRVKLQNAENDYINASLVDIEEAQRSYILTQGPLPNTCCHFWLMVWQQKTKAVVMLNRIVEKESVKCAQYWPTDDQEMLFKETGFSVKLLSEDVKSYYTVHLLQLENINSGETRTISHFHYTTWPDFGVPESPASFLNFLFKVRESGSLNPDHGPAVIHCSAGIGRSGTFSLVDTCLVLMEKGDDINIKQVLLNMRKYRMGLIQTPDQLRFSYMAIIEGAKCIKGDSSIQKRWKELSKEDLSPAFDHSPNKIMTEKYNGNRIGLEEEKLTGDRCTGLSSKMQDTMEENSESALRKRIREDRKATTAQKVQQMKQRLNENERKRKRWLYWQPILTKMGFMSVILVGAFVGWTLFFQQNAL

[4] = biological target: T1, Aldo-keto reductase family 1 member B1; test: Ratio of Ki for human recombinant AKR1B1 expressed in Escherichia coli BL21(DE3)pLysS assessed as apparent dissociation constant for EI complex to Ki for human recombinant AKR1B1 expressed in Escherichia coli BL21(DE3)pLysS assessed as apparent dissociation constant for ESI complex
In short: (§2)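 AKR1B1 rates measured at varied L-idose concentrations with and without several inhibitor concentrations, then Lineweaver–Burk analysis. […] Tight binders fitted with the Morrison equation, KM for L-idose taken as 3.8 mM. At least three independent experiments.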

[5] = biological target: T4, Tyrosine-protein phosphatase non-receptor type 1 (Homo sapiens, UniProt P18031); test: Inhibition of N-terminal polyHis-tagged human PTP1B1 (1 to 303 residues) expressed in Escherichia coli BL21(DE3)pLysS using pNPP as substrate by spectrophotometric analysis; in short: as §1
T4 sequence (P18031 whole entry): T2 sequence (whole entry)

[6] = biological target: T4, Tyrosine-protein phosphatase non-receptor type 1; test: Non-competitive inhibition of N-terminal polyHis-tagged human PTP1B1 (1 to 303 residues) expressed in Escherichia coli BL21(DE3)pLysS assessed as apparent dissociation constant for EI complex using pNPP as substrate by Lineweaver-Burk plot analysis
In short: (§3)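 PTP1B initial pNPP hydrolysis rates measured at seven pNPP concentrations (0.5–25 mM) and at least three inhibitor concentrations, in triplicate. Data fitted to Michaelis–Menten; KM and Vmax dependence on inhibitor analysed by Lineweaver–Burk plots.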

C2C12 = test: Cytotoxicity against mouse C2C12 cells assessed as reduction in cell viability at 20 uM incubated for 24 hrs by MTT assay; assay type: toxicity, cell-based; conditions: c2c12, 24 h
In short: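 C2C12 myoblasts were differentiated for 96 h in DMEM with 2% horse serum, then held 24 h in complete medium with 20 µM compound, DMSO vehicle as control. MTT 0.5 mg/mL was added, cells lysed in DMSO, absorbance read, and values normalized to vehicle. Quadruplicate, mean ± SD (n = 4).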

[7] = biological target: T1, Aldo-keto reductase family 1 member B1; test: Mixed non-competitive inhibition of human recombinant AKR1B1 expressed in Escherichia coli BL21(DE3)pLysS assessed as apparent dissociation constant for ESI complex using L-idose as substrate by secondary plot analysis; in short: as §2
[8] = biological target: T1, Aldo-keto reductase family 1 member B1; test: Reversible inhibition of human recombinant AKR1B1 expressed in Escherichia coli BL21(DE3)pLysS assessed as recovery of enzyme activity using L-idose as substrate measured after extensive dialysis by NADPH oxidation based absorbance analysis; parameters: scale not given: the % may be the effect or the level left
[9] = biological target: T1, Aldo-keto reductase family 1 member B1; test: Mixed non-competitive inhibition of human recombinant AKR1B1 expressed in Escherichia coli BL21(DE3)pLysS assessed as apparent dissociation constant for EI complex using L-idose as substrate by secondary plot analysis; in short: as §2
[10] = biological target: T5, Tyrosine-protein phosphatase non-receptor type 1 (Mus musculus) (UniProt P35821); test: Inhibition of PTP1B in mouse C2C12 cells assessed as increase in Akt phosphorylation by measuring increase in ratio of pAkt to Akt at 20 uM treated for 15 mins by western blot analysis; assay type: cell-based
T5 sequence (whole entry): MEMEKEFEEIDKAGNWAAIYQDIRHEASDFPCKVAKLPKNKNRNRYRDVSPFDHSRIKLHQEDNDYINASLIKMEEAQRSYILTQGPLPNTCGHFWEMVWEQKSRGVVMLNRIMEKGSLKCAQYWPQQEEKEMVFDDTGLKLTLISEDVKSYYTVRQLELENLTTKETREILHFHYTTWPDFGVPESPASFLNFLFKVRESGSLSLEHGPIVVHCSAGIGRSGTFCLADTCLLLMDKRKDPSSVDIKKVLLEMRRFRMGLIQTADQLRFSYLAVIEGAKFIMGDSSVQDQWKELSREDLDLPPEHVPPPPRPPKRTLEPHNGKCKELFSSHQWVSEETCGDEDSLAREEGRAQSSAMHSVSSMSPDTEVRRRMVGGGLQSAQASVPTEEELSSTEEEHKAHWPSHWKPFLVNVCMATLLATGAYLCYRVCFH
In short: (§4)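 C2C12 cells starved 24 h, then given 10 nM insulin, 20 µM compound, or both, for 15 min. Washed in cold PBS, lysed in 1X Laemmli buffer, run on SDS-PAGE, blotted to PVDF. Probed with antibodies to phospho-Akt and total Akt, with actin as loading control. Bands quantified; triplicate, mean ± SD (n = 3).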

[11] = biological target: T5, Tyrosine-protein phosphatase non-receptor type 1 (Mus musculus); test: Inhibition of PTP1B in mouse C2C12 cells assessed as potentiation of insulin-induced Akt phosphorylation by measuring increase in ratio of pAkt to Akt at 20 uM treated for 15 mins in presence of insulin by western blot analysis; assay type: cell-based; in short: as §4
[12] = biological target: T2, Tyrosine-protein phosphatase non-receptor type 1 (Homo sapiens); test: Reversible inhibition of N-terminal polyHis-tagged human PTP1B1 (1 to 303 residues) expressed in Escherichia coli BL21(DE3)pLysS using pNPP as substrate pretreated with enzyme for 60 mins followed by 400-fold dilution with buffer containing substrate and measured after 15 mins by spectrophotometric analysis; conditions: time 75.0 min
In short: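 PTP1B incubated 60 min at 37 °C with saturating inhibitor, then diluted 400-fold into assay buffer containing 2.5 mM pNPP. Stopped after 15 min with 0.2 M KOH; absorbance read at 400 nm. Normalized to enzyme diluted with DMSO; mean ± SEM (n = 3).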

[13] = biological target: T4, Tyrosine-protein phosphatase non-receptor type 1; test: Non-competitive inhibition of N-terminal polyHis-tagged human PTP1B1 (1 to 303 residues) expressed in Escherichia coli BL21(DE3)pLysS assessed as apparent dissociation constant for ESI complex using pNPP as substrate by Lineweaver-Burk plot analysis; in short: as §3
Homo sapiens = organism: Homo sapiens; test: Selectivity index, ratio of IC50 for inhibition of N-terminal polyHis-tagged human recombinant TC-PTPb (1 to 415 residues) expressed in Escherichia coli BL21(DE3)pLysS to IC50 for inhibition of N-terminal polyHis-tagged human PTP1B1 (1 to 303 residues) expressed in Escherichia coli BL21(DE3)pLysS

IC50 [1]: 0.26 µM | Activity [2]: 79%
Compound: O=C(O)CN1C(=O)/C(=C/c2ccc(OCCCc3ccccc3)cc2)SC1=S

IC50 [3]: 193 µM | Ratio Ki [4]: 2 | IC50 [5]: 4 µM | Ki [6]: 12.1 µM | IC50 [1]: 0.33 µM | Ki [7]: 0.41 µM | Activity [8]: > 90% | Ki [9]: 1.3 µM | inhibition [10]: inactive | inhibition [11]: inactive | inhibition [12]: Active | Ki [13]: 17.5 µM | Ratio IC50 (Homo sapiens): 48
Compound: O=C(O)CN1C(=O)/C(=C/c2ccc(OCCCCc3ccccc3)cc2)SC1=S
Activity (C2C12): Non-Toxic

The remaining lines, values behind:

Compound: O=C(O)CN1C(=O)/C(=C/c2ccc(OCCCOc3ccccc3)cc2)SC1=S
IC50 [1]: 0.22 µM | Activity [2]: 87.6%

Compound: O=C(O)CCN1C(=O)/C(=C/c2cccc(OCCCOc3ccccc3)c2)SC1=S
IC50 [1]: 2.1 µM | Activity [2]: 77%

Compound: O=C(O)CCN1C(=O)/C(=C/c2ccc(OCCCc3ccccc3)cc2)SC1=S
IC50 [1]: 38.2 µM | Activity [2]: 99.8%

Compound: O=C(O)CN1C(=O)/C(=C/c2cccc(OCCCc3ccccc3)c2)SC1=S
IC50 [1]: 0.05 µM | Activity [2]: 81%
